Bioassay records from PubChem.
SMARCA2 act: activators of SMARCA2 function; activation, % at 9.1 µM; AID 652017; 370,000 compounds, 1% hits; MG213 cells, MMTV-luciferase reporter, dexamethasone, overnight; in the data active = activation above about 7.8%;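 note: 0% = vehicle wells and 100% = reference activator wells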
DAX1 inh-1: NR0B1 (DAX1) inhibition | HEK293 Gal4-DAX1 luciferase reporter, luminescence | P51843 | inhibition, % at 6.75 µM | 340,000 compounds, 0.99% hits;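 active = inhibition above the mean over all tested compounds plus 3 SD, cut at about 4.2% in these data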;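 note: 0% = DAX1-transfected cells with DMSO and 100% = empty-vector control cells with DMSO; inhibition shows as a rise in luminescence from relieved DAX1 repression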
GASC-1 inh: human JMJD2C demethylase inhibition; inhibition, % at 2.35 µM; Q9H3R0; GST-JMJD2C(1-420) H3K9me3 demethylation, DELFIA europium; 330,000 compounds, 0.069% hits;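 active = more than half of a compound's replicate wells show inhibition beyond 50%, single wells judged on their own value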;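 note: signal counts dimethyl H3K9 product captured on neutravidin plate; 0% = median of DMSO wells and 100% = 0.3 times that DMSO median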
Target sequence (Q9H3R0 1-420 limits assumed): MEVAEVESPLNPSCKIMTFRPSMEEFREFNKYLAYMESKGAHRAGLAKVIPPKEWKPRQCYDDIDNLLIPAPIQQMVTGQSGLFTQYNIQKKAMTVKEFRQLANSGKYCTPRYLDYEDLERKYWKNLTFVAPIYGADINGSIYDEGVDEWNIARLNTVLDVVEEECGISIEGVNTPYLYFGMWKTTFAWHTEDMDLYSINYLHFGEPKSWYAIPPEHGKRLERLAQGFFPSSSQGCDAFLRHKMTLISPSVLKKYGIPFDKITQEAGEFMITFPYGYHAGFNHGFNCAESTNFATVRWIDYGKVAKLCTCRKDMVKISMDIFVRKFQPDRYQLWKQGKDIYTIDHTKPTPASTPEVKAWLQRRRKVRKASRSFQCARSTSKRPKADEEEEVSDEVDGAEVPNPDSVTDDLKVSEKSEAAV
DAX1 inh-2: DAX1 (NR0B1) inhibition, primary screen; HEK293T StAR-luciferase reporter, SF-1/DAX-1 repression relief; inhibition, % at 6.8 µM; 370,000 compounds, 1.1% hits; AID 652010;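 active = inhibition above the mean over all tested compounds plus 3 SD, cut at about 3.6% in these data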;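 note: 0% = DAX-1 cells with DMSO and 100% = cells lacking DAX-1 with DMSO; higher inhibition means more luminescence from relief of DAX-1 repression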
NR2E3 ag-1: agonists of human nuclear receptor NR2E3; Q9Y5X4; GST-NR2E3/biotin-RetCOR TR-FRET, 1536-well; inhibition of corepressor binding, % at 4.78 µM; 320,000 compounds, 0.12% hits; AID 2300;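 active = percent inhibition above the cutoff of mean plus 3 SD of all tested compounds, set per screening campaign, cut at about 20% in these data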;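 note: 0% = DMSO wells and 100% = biotin wells as full block of FRET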
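System: GST-tagged NR2E3 plus biotinylated RetCOR corepressor; Amount: 1.35 nM GST-tagged NR2E3 final; Dosing: single nominal compound dose of 4.8 µM; Schedule: 5 h incubation at 4 °C; Technique: TR-FRET with europium anti-GST and streptavidin-D2, 340 nm excitation; Controls: biotin wells as high control, 0.6% DMSO wells as low control.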
NR2E3 ag-2: human photoreceptor-specific nuclear receptor agonism; CHO-S Gal4-NCOR/VP16-NR2E3 two-hybrid, luciferase; inhibition of corepressor binding, % at 3.98 µM; AID 602229; 360,000 compounds, 0.35% hits;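 active = inhibition above the mean of all tested compounds plus 3 SD, cut at about 70% in these data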;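 note: 0% = DMSO with NR2E3 transfected cells and 100% = cells lacking NR2E3 construct; higher means lower luciferase signal from less NR2E3 corepressor binding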
Active calls of the source: *; i = inactive; . = not tested or not shown. A selection: hits, their analogues and other compounds. The true share with any hit is near 3.2%.

SMILES	SMARCA2 act	DAX1 inh-1	GASC-1 inh	DAX1 inh-2	NR2E3 ag-1	NR2E3 ag-2
CCOC(=O)c1[nH]c(C)c(C(=O)Nc2ccc(F)cc2)c1C	-1.1	-2.2	-17.3	-0.8	3.9	-32.2
Fc1cccc(F)c1Cn1ccc2ccc(-c3ccc4ccn(Cc5c(F)cccc5F)c4c3)cc21	1.1	.	.	-0.7	.	.
CS(=O)(=O)N[C@@H]1C[C@@H]2O[C@@H](CO)CC[C@@H]2O[C@@H]1CCc1ccc(/C=C/c2ccccc2)cc1	-1.3	.	.	-0.5	.	.
O=C(CN1C(=O)c2ccccc2S1(=O)=O)NC1CCCCCC1	0.2	6.2*	1.1	-0.3	1.6	-33.3
CC1(C)CCc2c([nH]c3ccccc3c2=O)O1	2.4	5.5*	-4.6	0.1	2.5	12.1
CCOc1cc(/C=C2\CCCC(C(=O)C(F)(F)F)=C2O)ccc1O	-2.4	1.1	2.0	3.7*	-2.7	-14.5
O=C1OCCN1C(=O)[C@H]1[C@H](c2ccc(Cl)cc2)C(c2ccc(F)cc2)=NN1c1ccccc1	-4.5	-0.5	.	3.8*	.	-17.0
Cc1sc(NC(=O)/C=C/c2ccco2)c(C(=O)O)c1C	2.9	2.1	9.0	0.8	-2.7	-42.4
Nc1ccccc1S(=O)(=O)NC1=NCCCCC1	-2.6	4.4*	7.5	-0.2	1.9	9.7
Cc1ccccc1C(=O)NNC(=O)c1cccn1C	-0.1	1.5	-1.5	4.0*	0.7	-16.0
O=C(Cc1ccccc1)Nc1ccc(SC(F)F)cc1	0.2	4.3*	6.8	1.3	-2.5	-78.8
COc1ccc(C(=O)N[C@H](C(=O)NCCCSc2ccccc2)C(C)C)cc1	3.4	7.8*	-2.4	-0.4	.	-52.1
COC(=O)[C@@]12CCCCC3=C1N(CCC3)C(=O)[C@H]2CC(=O)N1CCOCC1	-1.9	.	.	-0.8	.	.
O=C(c1ccc2oc(CCCc3ccccc3)nc2c1)N1CCCCC1CO (stereo not drawn)	2.6	1.4	7.6	3.8*	.	-91.0
O=C(CCc1ccccc1)N[C@H]1[C@@H](OC(=O)c2ccco2)CCC[C@@]12C(=O)N(Cc1ccccc1)c1ccccc12	0.3	.	.	-0.5	.	.
O=C(NC1CCCC(C(F)(F)F)C1)c1ccc([N+](=O)[O-])o1 (stereo not drawn)	7.9*	-0.5	3.8	-4.6	.	31.4
COc1ccc(/C=C/c2nc3ccccc3n2Cc2ccccc2OC)cc1	1.8	2.6	-6.0	4.4*	1.2	-176.9
CN1CCCN(C(=O)C2CCN(c3ncnc4c3sc3cccc(F)c34)CC2)CC1	1.3	.	.	-0.7	.	.
O=C1NC(c2ccccc2)CCO1 (stereo not drawn)	0.1	-0.1	i	0.1	-1.7	6.4
Cc1noc(C)c1NC(=O)N(C)C[C@H]1Oc2c(NC(=O)C3CCCCC3)cccc2C(=O)N([C@H](C)CO)C[C@@H]1C	-2.9	-1.0	17.5	0.2	.	10.8
O=C(C1=C(O)C(=O)N(CCN2CCOCC2)C1c1cccc([N+](=O)[O-])c1)c1cc2ccccc2o1 (stereo not drawn)	-1.6	1.0	.	-0.2	.	1.0
CCN(CC)c1ccc(/C=N/Nc2nn[nH]n2)cc1	-4.5	2.6	3.1	-0.7	-8.4	-0.2
CCN(C(=O)[C@H]1CC(=O)O[C@@H]1c1ccccc1)c1ccccc1	-3.8	.	.	0.1	.	.
CC(=O)NCCc1ccc(C(=O)CSc2nnc(C3CC3)n2C2CC2)cc1	-0.8	0.7	0.2	4.5*	4.2	4.0
Cc1ccc(NC(=O)N2CCc3ccccc32)cc1	4.3	-1.2	3.2	3.7*	0.5	-109.9
SMILES	SMARCA2 act	DAX1 inh-1	GASC-1 inh	DAX1 inh-2	NR2E3 ag-1	NR2E3 ag-2
CN1CCN(c2ccc3c(c2)Oc2ccccc2CN(Cc2cn(Cc4ccc(C(F)(F)F)cc4)nn2)S3(=O)=O)CC1	6.1	.	.	-1.0	.	.
CCN(CC)c1ccc(C=C2C(=O)OC(C)(C(C)(C)C)OC2=O)cc1 (stereo not drawn)	1.4	4.9*	3.2	-0.8	-0.2	-8.8
Cc1cc(CN2CCN(c3ncc(Cc4ccccc4)cn3)CC2)cc(C)c1O	-6.3	.	.	-0.7	.	.
Oc1ccc(O)cc1	.	.	-0.3	.	1.9	.
CC(=O)Nc1ccc(Oc2nc(-c3ccccn3)nc3ccccc23)cc1	7.9*	2.4	-4.8	0.0	-0.9	-76.2
CCC(=O)N(Cc1ccccc1)c1ccccc1C(=O)Nc1cc(OC)ccc1OC	0.3	.	.	-0.8	.	.
